Assay results taken from ChEMBL document CHEMBL1145247, “4-Alkyl and 4,4'-dialkyl 1,2-bis(4-chlorophenyl)pyrazolidine-3,5-dione derivatives as new inhibitors of bacterial cell wall biosynthesis” (Bioorg Med Chem Lett, 2005).
Values after ≈ are worked out from the molar mass of the structure shown.

Legend:
Escherichia coli [1] = test: Minimum inhibitory concentration against cell wall biosynthesis of Escherichia coli GC 4559; format: functional
How it was run: (§1)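 Broth microdilution per NCCLS M7-A3. Mueller–Hinton broth for staphylococci and enterococci, 2-fold serial dilutions of agent. Final inoculum 1–5 × 10^5 CFU/mL.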

Enterococcus faecalis [2] = test: Minimum inhibitory concentration against cell wall biosynthesis of vancomycin susceptible (ATCC) Enterococcus faecalis GC 4555; format: functional; how it was run: as §1
Escherichia coli [3] = test: Minimum inhibitory concentration against cell wall biosynthesis of Escherichia coli GC 4560; format: functional
Staphylococcus aureus [4] = test: Minimum inhibitory concentration against cell wall biosynthesis of methicillin susceptible Staphylococcus aureus GC 4543; format: functional
How it was run: (§2)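 Broth microdilution per NCCLS M7-A3 in Mueller–Hinton broth, aerobic. Agents tested as 2-fold serial dilutions, with a final inoculum of 1–5 × 10^5 CFU/mL. Plates incubated 18–22 h at 35 °C in ambient air. MIC read as the endpoint.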

Streptococcus pneumoniae [5] = test: Minimum inhibitory concentration against cell wall biosynthesis of penicillin resistant Streptococcus pneumoniae GC 1894 (PRSP) in the presence of 4% bovine serum albumin; format: functional
Streptococcus pneumoniae [6] = test: Minimum inhibitory concentration against cell wall biosynthesis of penicillin resistant Streptococcus pneumoniae GC 1894 (PRSP); format: functional
How it was run: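 Broth microdilution per NCCLS M7-A3, using Mueller–Hinton broth supplemented with 5% sheep blood. Agents tested as 2-fold serial dilutions, with a final inoculum of 1–5 × 10^5 CFU/mL.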

[7] = target: T1, UDP-N-acetylenolpyruvoylglucosamine reductase (Escherichia coli K-12, UniProt P08373); test: Inhibitory concentration against MurB enzyme in Escherichia coli
T1 sequence (P08373 whole entry): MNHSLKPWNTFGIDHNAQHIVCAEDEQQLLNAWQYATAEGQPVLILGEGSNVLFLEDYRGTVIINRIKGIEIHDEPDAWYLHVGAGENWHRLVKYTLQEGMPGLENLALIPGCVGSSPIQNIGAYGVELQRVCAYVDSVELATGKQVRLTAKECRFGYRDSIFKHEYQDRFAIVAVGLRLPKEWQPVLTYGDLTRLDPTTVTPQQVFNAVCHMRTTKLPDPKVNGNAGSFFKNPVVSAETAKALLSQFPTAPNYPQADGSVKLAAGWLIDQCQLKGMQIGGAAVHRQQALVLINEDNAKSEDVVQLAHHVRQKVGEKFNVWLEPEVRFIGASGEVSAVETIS
How it was run: (§3)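 Enzyme (20 nM) preincubated 20 min with inhibitor, then substrates added to final 50 µM EP-UNAG and 100 µM NADPH. Activity followed spectrophotometrically. At least six inhibitor concentrations between 1.5 and 50 µM per compound. IC50 from sigmoid Hill curve fit (0–100).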

Enterococcus faecalis [8] = test: Minimum inhibitory concentration against cell wall biosynthesis of vancomycin resistant Enterococcus faecalis GC 2242 (VRE); format: functional; how it was run: as §2
[9] = target: UDP-N-acetylglucosamine 1-carboxyvinyltransferase (Escherichia coli K-12, UniProt P0A749); test: Inhibitory concentration against MurA enzyme in Escherichia coli
Sequence of UDP-N-acetylglucosamine 1-carboxyvinyltransferase (P0A749 whole entry): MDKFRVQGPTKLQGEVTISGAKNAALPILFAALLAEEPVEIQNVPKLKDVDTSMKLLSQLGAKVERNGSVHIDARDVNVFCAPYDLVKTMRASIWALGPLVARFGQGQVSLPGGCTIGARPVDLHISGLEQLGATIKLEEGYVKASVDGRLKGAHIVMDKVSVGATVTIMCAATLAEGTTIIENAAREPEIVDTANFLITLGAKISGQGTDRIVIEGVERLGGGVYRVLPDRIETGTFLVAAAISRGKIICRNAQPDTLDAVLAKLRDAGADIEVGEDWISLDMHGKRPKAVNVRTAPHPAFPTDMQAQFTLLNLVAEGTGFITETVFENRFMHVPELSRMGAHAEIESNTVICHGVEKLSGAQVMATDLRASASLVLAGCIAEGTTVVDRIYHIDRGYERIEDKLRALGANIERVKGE
How it was run: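 Enzyme preincubated with inhibitor 10 min at 37 °C before substrates were added. Reaction ran 30 min at 37 °C and was stopped with malachite green reagent (0.03% malachite green, 1.4% ammonium molybdate, 1.3 N HCl) for phosphate read-out.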

[10] = target: T2, UDP-N-acetylenolpyruvoylglucosamine reductase (Staphylococcus aureus, UniProt P61431); test: Inhibitory concentration against MurB enzyme in Staphylococcus aureus; how it was run: as §3
T2 sequence (P61431 whole entry): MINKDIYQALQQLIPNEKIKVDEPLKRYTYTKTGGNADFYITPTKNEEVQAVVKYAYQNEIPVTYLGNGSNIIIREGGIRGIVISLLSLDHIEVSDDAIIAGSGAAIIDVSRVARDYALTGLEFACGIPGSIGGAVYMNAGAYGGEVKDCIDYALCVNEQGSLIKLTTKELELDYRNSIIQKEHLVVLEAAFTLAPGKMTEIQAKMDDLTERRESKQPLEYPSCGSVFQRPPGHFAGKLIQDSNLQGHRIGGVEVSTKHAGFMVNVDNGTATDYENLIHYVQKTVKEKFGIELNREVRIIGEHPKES

Staphylococcus aureus [11] = test: Minimum inhibitory concentration against cell wall biosynthesis of methicillin resistant Staphylococcus aureus GC 1131; format: functional; how it was run: as §2
[12] = Minimum inhibitory concentration against cell wall biosynthesis of methicillin-susceptible Coagulase negative staphylococcus GC 646 (MSCNS); format: functional; how it was run: as §1
Staphylococcus aureus [13] = test: Minimal inhibitory concentration against methicillin susceptible Staphylococcus aureus was determined; Range = 25-50 uM; format: functional; how it was run: as §2
Staphylococcus aureus [14] = test: Minimal inhibitory concentration against methicillin resistant Staphylococcus aureus was determined; Range = 25-50 uM; format: functional; how it was run: as §2
Enterococcus faecalis [15] = test: Minimal inhibitory concentration against vancomycin susceptible Enterococcus faecalis was determined; Range = 25-50 uM; format: functional; how it was run: as §2
Enterococcus faecalis [16] = test: Minimal inhibitory concentration against vancomycin resistant Enterococcus faecalis was determined; Range = 25-50 uM; format: functional; how it was run: as §2

Row | SMILES | MIC (Escherichia coli [1]) [µM] | MIC (Enterococcus faecalis [2]) [µM] | MIC (Escherichia coli [3]) [µM] | MIC (Staphylococcus aureus [4]) [µM] | MIC (Streptococcus pneumoniae [5]) [µM] | MIC (Streptococcus pneumoniae [6]) [µM] | IC50 [7] [µM] | MIC (Enterococcus faecalis [8]) [µM] | IC50 [9] [µM] | IC50 [10] [µM] | MIC (Staphylococcus aureus [11]) [µM] | MIC [12] [µM] | MIC (Staphylococcus aureus [13]) [µM] | MIC (Staphylococcus aureus [14]) [µM] | MIC (Enterococcus faecalis [15]) [µM] | MIC (Enterococcus faecalis [16]) [µM]
1 | O=C(CCCC1C(=O)N(c2ccc(Cl)cc2)N(c2ccc(Cl)cc2)C1=O)c1ccc(F)cc1 | > 200 | 50 (≈ 24.3 µg/mL) | 200 (≈ 97.1 µg/mL) | 50 (≈ 24.3 µg/mL) | > 200 | 12.5 (≈ 6.07 µg/mL) | 10 | 50 (≈ 24.3 µg/mL) | 32.4 | 11 | 50 (≈ 24.3 µg/mL) | 100 (≈ 48.5 µg/mL) | – | – | – | –
2 | O=C1N(c2ccc(Cl)cc2)N(c2ccc(Cl)cc2)C(=O)C1(CCCCCCc1ccccc1)CCCCCCc1ccccc1 | > 200 | > 200 | > 200 | 200 (≈ 128 µg/mL) | > 200 | 100 (≈ 64.2 µg/mL) | 7.2 | 200 (≈ 128 µg/mL) | 9.9 | 8.2 | > 200 | > 200 | – | – | – | –
3 | O=C(CC1(CC(=O)c2ccc(F)cc2F)C(=O)N(c2ccc(Cl)cc2)N(c2ccc(Cl)cc2)C1=O)c1ccc(F)cc1F | > 200 | 12.5 (≈ 7.87 µg/mL) | 100 (≈ 62.9 µg/mL) | 12.5 (≈ 7.87 µg/mL) | > 200 | 3.12 (≈ 1.96 µg/mL) | 5.8 | 12.5 (≈ 7.87 µg/mL) | 9.6 | 5.2 | 12.5 (≈ 7.87 µg/mL) | 25 (≈ 15.7 µg/mL) | – | – | – | –
4 | CCN(CCC1C(=O)N(c2ccc(Cl)cc2)N(c2ccc(Cl)cc2)C1=O)Cc1ccccc1 | > 200 | > 200 | > 200 | > 200 | > 200 | 100 (≈ 48.2 µg/mL) | > 50 | 200 (≈ 96.5 µg/mL) | > 50 | > 50 | 200 (≈ 96.5 µg/mL) | > 200 | – | – | – | –
5 | O=C1C(CCCCCCc2ccccc2)C(=O)N(c2ccc(Cl)cc2)N1c1ccc(Cl)cc1 | > 200 | 50 (≈ 24.1 µg/mL) | 200 (≈ 96.3 µg/mL) | 25 (≈ 12 µg/mL) | > 200 | 6.25 (≈ 3.01 µg/mL) | 8.9 | 50 (≈ 24.1 µg/mL) | 34.9 | 12 | 25 (≈ 12 µg/mL) | 100 (≈ 48.1 µg/mL) | 50 (≈ 24.1 µg/mL) | 50 (≈ 24.1 µg/mL) | 50 (≈ 24.1 µg/mL) | 50 (≈ 24.1 µg/mL)
6 | O=C1C(Cc2ccccc2Cl)C(=O)N(c2ccc(Cl)cc2)N1c1ccc(Cl)cc1 | > 200 | > 200 | > 200 | > 200 | > 200 | 12.5 (≈ 5.57 µg/mL) | > 50 | – | > 50 | > 50 | – | > 200 | – | – | – | –
7 | O=C1N(c2ccc(Cl)cc2)N(c2ccc(Cl)cc2)C(=O)C1(CCOCc1ccccc1)CCOCc1ccccc1 | > 200 | 25 (≈ 14.7 µg/mL) | 200 (≈ 118 µg/mL) | 100 (≈ 59 µg/mL) | > 200 | 12.5 (≈ 7.37 µg/mL) | 7.2 | 50 (≈ 29.5 µg/mL) | 20.1 | 7.5 | 100 (≈ 59 µg/mL) | 200 (≈ 118 µg/mL) | – | – | – | –
8 | CC1(CC(=O)c2ccc(F)cc2F)C(=O)N(c2ccc(Cl)cc2)N(c2ccc(Cl)cc2)C1=O | > 200 | 200 (≈ 97.9 µg/mL) | > 200 | > 200 | > 200 | > 200 | 49 | 100 (≈ 48.9 µg/mL) | > 50 | > 50 | – | > 200 | – | – | – | –
9 | O=C1C(CCSCc2ccccc2)C(=O)N(c2ccc(Cl)cc2)N1c1ccc(Cl)cc1 | > 200 | 100 (≈ 47.1 µg/mL) | 200 (≈ 94.3 µg/mL) | 25 (≈ 11.8 µg/mL) | > 200 | 6.25 (≈ 2.95 µg/mL) | 5.2 | 50 (≈ 23.6 µg/mL) | 9.8 | 5.1 | – | 50 (≈ 23.6 µg/mL) | – | – | – | –
